Source: ChEMBL document CHEMBL1142313, “Parallel synthesis of a series of potentially brain penetrant aminoalkyl benzoimidazoles” (Bioorg Med Chem, 2008)
pEC50: −log10 of the molar value. Activity calls are given as the source filed them. The rule behind the calls is not given here.

How the values were obtained:
Type in all cases: functional, cell-based
[1] = target: Neuronal acetylcholine receptor subunit alpha-7 (Rattus norvegicus, UniProt Q05941); assay: Agonist activity at rat alpha-7 nAChR expressed in GH4C1-F7 cells assessed as effect on calcium influx by FLIPR
[2] = target: Neuronal acetylcholine receptor subunit alpha-7 (Rattus norvegicus) (UniProt Q05941); assay: Reversal of agonist activity at rat alpha-7 nAChR expressed in GH4C1-F7 cells assessed as effect on calcium influx at 10 uM in presence of methyllycaconitine by FLIPR
How it was run: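 GH4C1-F7 rat alpha7-nAChR cells loaded with Fluo-4/probenecid at 37 °C for 30 min, then washed in HBSS-20 mM Hepes with 2.5 mM probenecid, with or without MLA 1 µM. Compound added and Ca2+ fluorescence read by FLIPR, every second for 1 min then every 30 s for 10 min. Peak height taken as max-min. A signal lost in the presence of MLA marks alpha7 selectivity.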

[3] = target: Neuronal acetylcholine receptor subunit alpha-7 (Rattus norvegicus) (UniProt Q05941); assay: Agonist activity at rat alpha-7 nAChR expressed in GH4C1-F7 cells assessed as effect on calcium influx at 5 uM by FLIPR relative to nicotine
How it was run: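 GH4C1-F7 cells stably expressing rat alpha7 nAChR were seeded at 100,000/well on poly-D-lysine plates and loaded with Fluo-4 (with pluronic acid and probenecid) for 30 min at 37 °C.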

Neuronal acetylcholine receptor subunit alpha-7, sequence (Q05941 whole entry): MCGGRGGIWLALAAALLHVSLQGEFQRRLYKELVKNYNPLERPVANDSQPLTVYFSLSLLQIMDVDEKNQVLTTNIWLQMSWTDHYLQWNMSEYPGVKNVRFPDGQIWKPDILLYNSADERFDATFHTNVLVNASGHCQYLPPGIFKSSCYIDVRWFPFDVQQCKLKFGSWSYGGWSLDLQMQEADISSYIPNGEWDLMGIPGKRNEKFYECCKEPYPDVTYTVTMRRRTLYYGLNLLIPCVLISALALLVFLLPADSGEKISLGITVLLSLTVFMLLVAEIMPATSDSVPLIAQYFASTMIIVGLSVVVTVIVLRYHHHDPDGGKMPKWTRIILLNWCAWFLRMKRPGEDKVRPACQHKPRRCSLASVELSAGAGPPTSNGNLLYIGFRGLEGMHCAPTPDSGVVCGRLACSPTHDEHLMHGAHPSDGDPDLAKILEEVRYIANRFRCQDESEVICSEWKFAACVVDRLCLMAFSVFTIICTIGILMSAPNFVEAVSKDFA
Neuronal acetylcholine receptor subunit alpha-7 (Rattus norvegicus), sequence (Q05941 whole entry): as above

Activity [3] [%]	SMILES	pEC50 [1]	Activity [2]
> 20	CN(C)CCCn1c(COc2ccccc2)nc2ccccc21	5.59	Active
> 20	CN1CCN(CCCn2c(COc3cccc(Cl)c3)nc3ccccc32)CC1	5.00	–
–	CN1[C@@H]2CC[C@H]1C[C@H](NC(=O)Nc1ccc(Br)cc1)C2	6.70	–
> 20	Cc1ccc2nc(Cc3ccc(Br)cc3)n(CCCN(C)C)c2c1	5.77	Active
–	O=C(Nc1ccccc1F)OC1CN2CCC1CC2 (stereo unspecified)	6.22	–

SMILES	Activity [3] [%]	pEC50 [1]	Activity [2]
CN1CCCC1CCn1c(Cc2ccc(Br)cc2)nc2ccccc21 (stereo unspecified)	> 20	5.57	Active
CN(C)CCCn1c(Cc2ccc(Br)cc2)nc2ccccc21	> 20	5.59	Active
